{"source": "paper PMC11387586", "about": "(Pharmacology Research & Perspectives, 2024)", "key": {"[1]": {"assay": "Plasma pharmacokinetics of aficamten, M1a and M1b", "type": "in vivo, human", "outline": "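About 3 mL K2EDTA blood was drawn predose and at 0.25–48 h, then every 24 h. Plasma was spun at about 2000G for 10 min at 4°C and stored at −20°C. Validated LC-MS/MS: parent on C18 with 10 mM ammonium acetate/acetonitrile gradient; M1a/M1b on a chiral column with 30:70 acetonitrile:10 mM ammonium acetate. Non-compartmental analysis gave Cmax, tmax, t1/2, AUCs, CL/F and Vz/F.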"}, "[2]": {"assay": "Total radioactivity in plasma and whole blood", "type": "in vivo, human", "conditions": "for Total radioactivity t1/2 / Total radioactivity tmax: median (range)", "outline": "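About 4 mL K2EDTA blood was drawn at the PK time points. […] Counting ran at least 5 min with quench correction, in duplicate where possible. LLOQ was 9.57 ng equivalents/g for blood and 6.86 for plasma. Non-compartmental analysis; tmax and t1/2 given as median (range), others as geometric mean.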"}, "[3]": {"assay": "Urinary excretion of aficamten, M1a and M1b", "type": "in vivo", "conditions": "human, urine, oral, 20 mg, renal clearance (CLR), geometric mean", "outline": "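Urine was collected predose, at 0–4, 4–8, 8–12 and 12–24 h, then every 24 h until discharge. Isopropyl alcohol equal to 20% of void mass was added, pools were kept at 4°C, and aliquots were frozen at −20°C. Urinary excretion of parent and M1a/M1b (fe0-tlast) and renal clearance came from non-compartmental analysis, given as geometric means.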"}, "[4]": {"assay": "Mass balance: radioactive dose recovered in urine and feces", "type": "in vivo, human", "conditions": "for Cumulative percent of radioactive dose recovered: urine", "outline": "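8 healthy men each got one [14C]-labelled 20 mg oral capsule (about 100 μCi) with 240 mL water after a fast of at least 10 h. Urine was collected at 0–4, 4–8, 8–12 and 12–24 h, then every 24 h; feces every 24 h, homogenised in about 20:80 acetonitrile:water. Urine was counted directly by LSC; fecal homogenate was combusted first. Samples ran in duplicate. Collection continued until discharge criteria were met.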"}, "[5]": {"assay": "Metabolite profiling of plasma", "type": "in vivo, human", "conditions": "pooled samples 2 to 264 h", "outline": "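Plasma taken at 2, 4, 12, 24, 72, 120, 168 and 264 h was pooled across participants by time point, in proportion to weight (1.2–2.5 g each), then counted by LSC. LC-HRMS profiling used fraction radioactivity counts. For chiral M1a/M1b separation, a 2–264 h pool ran on a cellulose column with reverse-phase gradient, 0.6 mL/min, over 15 min. Exposure = component AUC0-t / total radioactivity AUC0-t × 100.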"}, "[6]": {"assay": "Metabolite profiling of urine", "type": "in vivo, human", "conditions": "pooled urine", "outline": "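Urine was pooled per participant into 0–336, 0–384 and 0–432 h pools (0.03–0.08% of each sample weight) and counted by LSC. Radiochromatograms came from LC-HRMS fractions. Chiral separation of M1a and M1b used a […] pool. Identification cut-off was 1% of dose; quantitation limit was 1% of run and 10 cpm peak height. % of dose = (% radioactivity in peak/100) × % of dose in sample.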"}, "[7]": {"assay": "Metabolite profiling of feces", "type": "in vivo, human", "conditions": "pooled feces", "outline": "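Feces from single oral 20 mg (about 100 μCi) [14C] dosing was homogenised in about 20:80 acetonitrile:water. Metabolites were profiled by LC-HRMS with radioactivity counted in collected fractions. Identification cut-off was 1% of dose; quantitation limit was 1% of run and 10 cpm peak height. % of dose = (% radioactivity in peak/100) × % of dose in sample.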"}, "[8]": {"assay": "Safety assessments", "type": "in vivo, human", "conditions": "single oral 20 mg", "outline": "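After one [14C] 20 mg oral dose, eight healthy men were monitored for vital signs, 12-lead ECG, clinical chemistry, haematology, urinalysis and adverse events at several time points. They stayed confined until at least Day 19 or until discharge criteria were met. A follow-up phone call came 7–9 days after discharge.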"}, "[9]": {"conditions": "cited from earlier work"}, "[10]": {"conditions": "cited from earlier work", "remark": "listed apart in the source"}, "[11]": {"conditions": "oral dose, cited from earlier work"}, "[12]": {"system": "naive rat intestinal contents", "conditions": "anaerobic conditions; cited from earlier work"}, "[13]": {"conditions": "whole blood, geometric mean (CV%)"}}, "note": "Values joined by “and” are separate entries in the source; they are usually repeats but may differ in a detail not shown here. Equal values may be shown once.", "data": [{"smiles": "CCc1nc(-c2ccc3c(c2)CC[C@H]3NC(=O)c2cnn(C)c2)no1", "note": "[Aficamten]", "values": [{"measurement": "Tmax", "setting": "[1]; human, po, 20 mg", "result": 2, "unit": "h"}, {"measurement": "Vd/F", "setting": "[1]; human, po, 20 mg", "result": 690, "unit": "L"}, {"measurement": "AUC", "setting": "[1]; human, po, 20 mg, AUC0‐inf, single oral 20 mg, geometric mean (CV%)", "result": 4440, "unit": "ng·h/mL"}, {"measurement": "AUC", "setting": "[1]; human, po, 20 mg, AUC0‐tlast, single oral 20 mg, geometric mean (CV%)", "result": 4120, "unit": "ng·h/mL"}, {"measurement": "Cmax", "setting": "[1]; human, po, 20 mg, Cmax, single oral 20 mg, geometric mean (CV%)", "result": 61.8, "unit": "ng/mL"}, {"measurement": "half-life", "setting": "[1]; human, po, 20 mg, t1/2, plasma, single oral 20 mg, median (range)", "result": 4.15, "unit": "days"}, {"measurement": "CL/F", "setting": "[1]; single oral 20 mg, geometric mean (CV%)", "result": "4.50 (32.1) L/h"}, {"measurement": "CL/F", "setting": "[1]; single oral 20 mg, geometric mean (CV%), listed as aficamten", "result": 4.50, "unit": "L/h"}, {"measurement": "ratio of plasma analyte to plasma total radioactivity, AUC0‐inf", "setting": "[2]; geometric mean", "result": 0.290}, {"measurement": "ratio of total radioactivity in whole blood: plasma based on AUC0‐inf", "setting": "[2]; geometric mean", "result": 0.566}, {"measurement": "Total radioactivity Cmax", "setting": "[2]; plasma, geometric mean (CV%)", "result": "111 (43.2) ng/mL"}, {"measurement": "Total radioactivity t1/2", "setting": "[2]; plasma", "result": "98.2 (80.1–230) h"}, {"measurement": "Total radioactivity tmax", "setting": "[2]; plasma", "result": "3.50 (1.00–6.00) h"}, {"measurement": "Total radioactivity AUC0‐inf", "setting": "[2]; [13]", "result": "8660 (23.7) h.ng/mL"}, {"measurement": "Total radioactivity AUC0‐tlast", "setting": "[2]; [13]", "result": "5710 (38.5) h.ng/mL"}, {"measurement": "Total radioactivity Cmax", "setting": "[2]; [13]", "result": "66.7 (44.9) ng/mL"}, {"measurement": "Total radioactivity t1/2", "setting": "[2]; whole blood", "result": "100 (86.2–171) h"}, {"measurement": "Total radioactivity tmax", "setting": "[2]; whole blood", "result": "4.50 (1.00–16.0) h"}, {"measurement": "CL renal", "setting": "[3]", "result": 0.0438, "unit": "mL/min"}, {"measurement": "fraction of dose absorbed", "setting": "[4]; based on recovery data", "result": "at least 0.95"}, {"measurement": "mean recovery of radiolabeled material", "setting": "[4]; urine and feces combined, by 336 h postdose", "result": 85.0, "unit": "%"}, {"measurement": "overall mean recovery of radioactivity in urine and feces", "setting": "[4]; urine and feces combined, end of sampling period (600 h)", "result": 89.7, "unit": "%"}, {"measurement": "Cumulative percent of radioactive dose recovered", "setting": "[4]; 0–96 h, individual subject", "result": "24.1% and 8.99% and 16.2% and 13.5% and 11.2% and 17.7% and 18.3% and 14.0%"}, {"measurement": "Cumulative percent of radioactive dose recovered", "setting": "[4]; 0–96 h, mean", "result": 15.5, "unit": "%"}, {"measurement": "Cumulative percent of radioactive dose recovered", "setting": "[4]; 0–120 h, individual subject", "result": "27.4% and 11.2% and 18.0% and 15.7% and 13.7% and 20.5% and 21.1% and 16.4%"}, {"measurement": "Cumulative percent of radioactive dose recovered", "setting": "[4]; 0–120 h, mean", "result": 18.0, "unit": "%"}, {"measurement": "Cumulative percent of radioactive dose recovered", "setting": "[4]; 0–144 h, individual subject", "result": "31.3% and 13.3% and 20.8% and 17.1% and 15.7% and 22.2% and 23.6% and 18.7%"}, {"measurement": "Cumulative percent of radioactive dose recovered", "setting": "[4]; 0–144 h, mean", "result": 20.3, "unit": "%"}, {"measurement": "Cumulative percent of radioactive dose recovered", "setting": "[4]; 0–168 h, individual subject", "result": "34.3% and 14.7% and 22.3% and 18.2% and 17.5% and 24.1% and 25.7% and 20.7%"}, {"measurement": "Cumulative percent of radioactive dose recovered", "setting": "[4]; 0–168 h, mean", "result": 22.2, "unit": "%"}, {"measurement": "Cumulative percent of radioactive dose recovered", "setting": "[4]; 0–192 h, individual subject", "result": "36.9% and 16.1% and 23.8% and 19.2% and 18.6% and 25.5% and 27.2% and 22.3%"}, {"measurement": "Cumulative percent of radioactive dose recovered", "setting": "[4]; 0–192 h, mean", "result": 23.7, "unit": "%"}, {"measurement": "Cumulative percent of radioactive dose recovered", "setting": "[4]; 0–216 h, individual subject", "result": "38.9% and 17.6% and 25.3% and 20.3% and 19.9% and 26.6% and 28.6% and 23.8%"}, {"measurement": "Cumulative percent of radioactive dose recovered", "setting": "[4]; 0–216 h, mean", "result": 25.1, "unit": "%"}, {"measurement": "Cumulative percent of radioactive dose recovered", "setting": "[4]; 0–240 h, individual subject", "result": "40.8% and 18.6% and 27.2% and 21.3% and 20.8% and 27.7% and 29.6% and 25.2%"}, {"measurement": "Cumulative percent of radioactive dose recovered", "setting": "[4]; 0–240 h, mean", "result": 26.4, "unit": "%"}, {"measurement": "Cumulative percent of radioactive dose recovered", "setting": "[4]; 0–264 h, individual subject", "result": "42.5% and 19.7% and 28.6% and 21.9% and 21.6% and 28.5% and 30.6% and 26.2%"}, {"measurement": "Cumulative percent of radioactive dose recovered", "setting": "[4]; 0–264 h, mean", "result": 27.5, "unit": "%"}, {"measurement": "Cumulative percent of radioactive dose recovered", "setting": "[4]; 0–288 h, individual subject", "result": "43.8% and 20.5% and 29.9% and 22.5% and 22.0% and 29.3% and 31.2% and 27.1%"}, {"measurement": "Cumulative percent of radioactive dose recovered", "setting": "[4]; 0–288 h, mean", "result": 28.3, "unit": "%"}, {"measurement": "Cumulative percent of radioactive dose recovered", "setting": "[4]; 0–312 h, individual subject", "result": "44.8% and 20.9% and 30.6% and 22.9% and 22.4% and 30.0% and 31.8% and 27.8%"}, {"measurement": "Cumulative percent of radioactive dose recovered", "setting": "[4]; 0–312 h, mean", "result": 28.9, "unit": "%"}, {"measurement": "Cumulative percent of radioactive dose recovered", "setting": "[4]; 0–336 h, individual subject", "result": "45.7% and 21.8% and 31.4% and 23.2% and 22.7%"}, {"measurement": "Cumulative percent of radioactive dose recovered", "setting": "[4]; 0–336 h, mean", "result": 29.5, "unit": "%"}, {"measurement": "AUC0‐t % of total radioactivity AUC0‐t", "setting": "[5]", "result": 19.8, "unit": "%"}, {"measurement": "AUC0‐t % of total radioactivity AUC0‐t", "setting": "[5]; listed as aficamten", "result": "approximately 19.8%"}, {"measurement": "Percent of radioactive dose in urine", "setting": "[6]", "result": "No unchanged aficamten was recovered"}, {"measurement": "Percent of radioactive dose in feces", "setting": "[7]", "result": 5.07, "unit": "%"}, {"measurement": "Percent of radioactive dose in feces", "setting": "[7]; listed as aficamten", "result": "approximately 5.07%"}, {"measurement": "tolerability", "setting": "[8]; 8 healthy male participants", "result": "well tolerated"}, {"measurement": "changes in vital signs, ECG measurements, laboratory values", "setting": "[8]; 8 participants", "result": "no clinically significant changes in vital signs, ECG measurements, or laboratory values"}, {"measurement": "deaths, serious AEs, AEs leading to discontinuation", "setting": "[8]; 8 participants", "result": "no deaths, and serious AEs or any AEs leading to discontinuation"}, {"measurement": "participants with an AE (diarrhea, mild, not considered related to treatment)", "setting": "[8]; 8 participants", "result": 12.5, "unit": "%"}, {"measurement": "effect of food on absorption", "setting": "[9]", "result": "did not affect the extent of aficamten absorption"}, {"measurement": "time to steady state concentrations", "setting": "[9]; multiple doses", "result": "≤ 2", "unit": "weeks"}, {"measurement": "PK parameters in moderate hepatic impairment versus normal hepatic function", "setting": "[10]", "result": "generally comparable"}, {"measurement": "percent of the [^14C]aficamten radioactive dose in bile", "setting": "[11]; bile duct cannulated rats", "result": "trace level"}, {"measurement": "percent of the [^14C]aficamten radioactive dose in feces", "setting": "[11]; intact rats", "result": "lack of detection"}, {"measurement": "radioactive dose excreted by the hepatobiliary route", "setting": "[11]; rat", "result": "approximately 90%"}, {"measurement": "radioactive dose excreted in urine", "setting": "[11]; rat", "result": "approximately 8%"}, {"measurement": "fate on incubation with rat intestinal contents", "setting": "[12]", "result": "completely cleared"}]}]}
